Reference: ChEMBL document CHEMBL1121719, “1-Oxacephalosporins: enhancement of beta-lactam reactivity and antibacterial activity” (1981)
Values after ≈ are worked out from the molar mass of the structure shown.

Key:
[1] = molecular target: T1, Beta-lactamase (Klebsiella oxytoca) (UniProt Q8RT60); assay: Hydrolysis rate by beta-lactamase of Klebsiella sp. 363 relative to cephaloridine (100)
T1 sequence (whole entry): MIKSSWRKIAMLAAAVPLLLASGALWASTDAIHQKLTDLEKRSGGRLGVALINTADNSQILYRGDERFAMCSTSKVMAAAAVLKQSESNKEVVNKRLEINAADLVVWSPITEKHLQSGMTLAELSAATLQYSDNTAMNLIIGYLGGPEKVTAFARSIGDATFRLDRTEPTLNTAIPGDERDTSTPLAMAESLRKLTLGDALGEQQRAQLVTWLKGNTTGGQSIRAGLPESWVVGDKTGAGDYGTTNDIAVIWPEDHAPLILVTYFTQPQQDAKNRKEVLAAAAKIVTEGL
Summary of the method: (§1)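 Constitutive producers were grown statically in nutrient phosphate broth at 37 °C for 16 h, then sonicated. Enzyme was partially purified on DEAE-Sephadex A-25 (phosphate gradient, 0.01 M pH 8.0 to 0.5 M pH 6.2). Assay conditions: 0.1 M potassium phosphate pH 7.0, 30 °C, 0.001% gelatin in enzyme diluent, 100 μM final substrate. Hydrolysis rate was taken from the slope of UV absorbance decrease, with cephaloridine set to 100.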

Proteus mirabilis [2] = assay: Inhibitory concentration of compound was tested against gram negative Proteus mirabilis PR-4.; assay type: functional
Summary of the method: (§2)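 MIC by agar dilution on sensitivity test agar with serial twofold antibiotic dilutions. The inoculum was an overnight tryptose broth culture diluted to about 10⁶ cells/mL. Plates were incubated at 37 °C for 18-20 h. MIC was the lowest concentration inhibiting visible growth.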

Escherichia coli [3] = assay: Inhibitory concentration of compound was tested against gram negative Escherichia coli H organism.; assay type: functional; summary of the method: as §2
Klebsiella pneumoniae [4] = assay: (§3) Inhibitory concentration of compound was tested against gram negative Klebsiella sp 363.; assay type: functional; summary of the method: as §2
Escherichia coli [5] = assay: Inhibitory concentration of compound was tested against gram negative Escherichia coli NIH JC-2.; assay type: functional; summary of the method: as §2
Klebsiella pneumoniae [6] = assay: Inhibitory concentration of compound was tested against gram negative Klebsiella pneumoniae.; assay type: functional; summary of the method: as §2
[7] = molecular target: Beta-lactamase (Escherichia coli K-12) (UniProt P00811); assay: Hydrolysis rate by the beta-lactamase from Escherichia coli 6 relative to cephaloridine.
Chain of Beta-lactamase (Escherichia coli K-12) (P00811 whole entry): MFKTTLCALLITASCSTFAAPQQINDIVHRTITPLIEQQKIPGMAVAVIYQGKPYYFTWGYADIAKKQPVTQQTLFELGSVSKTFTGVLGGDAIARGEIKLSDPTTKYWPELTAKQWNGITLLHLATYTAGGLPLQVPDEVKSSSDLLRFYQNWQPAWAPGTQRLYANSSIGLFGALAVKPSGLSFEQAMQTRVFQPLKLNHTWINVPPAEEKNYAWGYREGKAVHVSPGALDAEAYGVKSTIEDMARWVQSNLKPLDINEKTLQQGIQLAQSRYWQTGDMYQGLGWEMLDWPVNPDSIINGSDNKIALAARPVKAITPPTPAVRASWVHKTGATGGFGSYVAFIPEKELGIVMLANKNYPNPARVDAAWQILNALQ
Summary of the method: (§4)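 Cells were grown statically in nutrient phosphate broth for 16 h at 37 °C and disrupted ultrasonically. β-lactamase was partially purified on CM-Sephadex C-50. Substrate (100 μM final) was hydrolysed in 0.1 M potassium phosphate pH 7.0 at 30 °C, with the enzyme diluted in buffer containing 0.001% gelatin. Rate came from the slope of UV optical density decrease and was expressed relative to cephaloridine = 100.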

Escherichia coli [8] = assay: Inhibitory concentration of compound was tested against gram negative Escherichia coli 73.; assay type: functional; summary of the method: as §2
[9] = molecular target: Beta-lactamase TEM (Escherichia coli) (UniProt P62593); assay: Hydrolysis rate by the beta-lactamase from Escherichia coli W3110 RTEM relative to cephaloridine.; summary of the method: as §1
Chain of Beta-lactamase TEM (Escherichia coli) (P62593 whole entry): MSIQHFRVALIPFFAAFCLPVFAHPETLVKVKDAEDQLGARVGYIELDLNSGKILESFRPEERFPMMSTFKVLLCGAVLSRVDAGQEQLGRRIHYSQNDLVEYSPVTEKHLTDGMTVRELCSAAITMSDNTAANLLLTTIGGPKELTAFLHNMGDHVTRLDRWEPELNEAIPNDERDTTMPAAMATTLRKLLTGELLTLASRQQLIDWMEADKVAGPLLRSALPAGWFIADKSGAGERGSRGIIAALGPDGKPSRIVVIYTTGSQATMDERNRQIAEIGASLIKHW

[10] = test system: Beta-lactamase (Proteus vulgaris); assay: Hydrolysis rate by the beta-lactamase from Proteus vulgaris 31 relative to cephaloridine.
[11] = molecular target: Beta-lactamase (Enterobacter cloacae) (UniProt P05364); assay: Hydrolysis rate by the beta-lactamase from Enterobacter cloacae 214 relative to cephaloridine (100); c= Hydrolysis was not detected; summary of the method: as §4
Chain of Beta-lactamase (Enterobacter cloacae) (UniProt P05364) (P05364 21-381 limits assumed): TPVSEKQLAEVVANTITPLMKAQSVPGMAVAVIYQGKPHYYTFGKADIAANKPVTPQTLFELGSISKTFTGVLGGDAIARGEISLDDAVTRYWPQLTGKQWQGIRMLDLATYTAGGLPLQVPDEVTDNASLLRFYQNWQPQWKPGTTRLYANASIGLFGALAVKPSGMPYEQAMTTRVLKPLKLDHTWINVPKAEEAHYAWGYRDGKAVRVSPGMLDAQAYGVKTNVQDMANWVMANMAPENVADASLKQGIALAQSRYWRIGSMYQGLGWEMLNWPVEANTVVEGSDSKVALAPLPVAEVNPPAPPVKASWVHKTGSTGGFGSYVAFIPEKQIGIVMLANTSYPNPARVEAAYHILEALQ

[12] = molecular target: Beta-lactamase (Escherichia coli K-12) (UniProt P00811); assay: Hydrolysis rate by the beta-lactamase from Escherichia coli 6 relative to cephaloridine (100); c= Hydrolysis was not detected; summary of the method: as §4
Escherichia coli [13] = assay: Inhibitory concentration of compound was tested against gram negative Escherichia coli NIH JC-2; assay type: functional; summary of the method: as §2
Escherichia coli [14] = assay: Inhibitory concentration of compound was tested against gram negative Escherichia coli H organism; assay type: functional; summary of the method: as §2
[15] = test system: Beta-lactamase (Klebsiella sp.); assay: Hydrolysis rate by the beta-lactamase from Klebsiella sp. 363 relative to cephaloridine (100)
Proteus mirabilis [16] = assay: Inhibitory concentration of compound was tested against gram negative Proteus mirabilis PR-4.
Klebsiella = assay: as §3; assay type: functional; summary of the method: as §2
Klebsiella pneumoniae [17] = assay: Inhibitory concentration of compound was tested against gram negative Klebsiella pneumoniae
[18] = molecular target: Beta-lactamase (Enterobacter cloacae) (UniProt P05364); assay: Hydrolysis rate by the beta-lactamase from Enterobacter cloacae 214 relative to cephaloridine (100);c= Hydrolysis was not detected; summary of the method: as §4
[19] = molecular target: Beta-lactamase (Escherichia coli K-12) (UniProt P00811); assay: Hydrolysis rate by the beta-lactamase from Escherichia coli 6 relative to cephaloridine (100);c= Hydrolysis was not detected; summary of the method: as §4
[20] = test system: Beta-lactamase (Enterobacter cloacae); assay: Hydrolysis rate by the beta-lactamase from Enterobacter cloacae 214 relative to cephaloridine (100)
[21] = test system: Beta-lactamase (Proteus vulgaris); assay: Hydrolysis rate by the beta-lactamase from Proteus vulgaris 31 relative to cephaloridine (100)

Relative hydrolysis rate [1] | MIC (Proteus mirabilis [2]) [µg/mL] | MIC (Escherichia coli [3]) [µg/mL] | MIC (Klebsiella pneumoniae [4]) [µg/mL] | MIC (Escherichia coli [5]) [µg/mL] | MIC (Klebsiella pneumoniae [6]) [µg/mL] | Relative hydrolysis rate [7] | MIC (Escherichia coli [8]) [µg/mL] | Relative hydrolysis rate [9] | Relative hydrolysis rate [10] | Structure (SMILES) | other results
130 | 0.78 (≈ 1.69 µM) | 0.2 (≈ 0.432 µM) | > 100 | 0.39 (≈ 0.843 µM) | 0.39 (≈ 0.843 µM) | 14 | 25 (≈ 54.1 µM) | 55 | – | Cn1nnnc1SCC1=C(C(=O)O)N2C(=O)C(NC(=O)C(O)c3ccccc3)C2SC1 (configuration not stated) | –
– | – | – | – | – | – | 750 | > 100 | 1.5 | 160 | CC1=C(C(=O)O)N2C(=O)C(NC(=O)CSC(F)(F)F)C2SC1 (configuration not stated) | MIC (Escherichia coli [13]): 50 µg/mL (≈ 140 µM); MIC (Escherichia coli [14]): 25 µg/mL (≈ 70.2 µM); Relative hydrolysis rate [15]: 6.2; MIC (Proteus mirabilis [16]): 50 µg/mL (≈ 140 µM); MIC (Klebsiella): > 100 µg/mL; MIC (Klebsiella pneumoniae [17]): 50 µg/mL (≈ 140 µM)
6.3 | 3.13 (≈ 6.18 µM) | 3.13 (≈ 6.18 µM) | 50 (≈ 98.7 µM) | 3.13 (≈ 6.18 µM) | 3.13 (≈ 6.18 µM) | – | 50 (≈ 98.7 µM) | 0.96 | 20 | Cn1nnnc1SCC1=C(C(=O)O)N2C(=O)C(NC(=O)C(C(=O)O)c3ccc(O)cc3)C2SC1 (configuration not stated) | Relative hydrolysis rate [18]: Hydrolysis not detected; Relative hydrolysis rate [19]: Hydrolysis not detected
360 | 0.1 (≈ 0.224 µM) | 0.05 (≈ 0.112 µM) | 100 (≈ 224 µM) | 0.05 (≈ 0.112 µM) | 0.05 (≈ 0.112 µM) | 39 | > 100 | 370 | 300 | Cn1nnnc1SCC1=C(C(=O)O)N2C(=O)C(NC(=O)C(O)c3ccccc3)C2OC1 (configuration not stated) | –
– | – | – | – | – | – | 57 | – | 0.75 | – | CC1=C(C(=O)O)N2C(=O)[C@@H](NC(=O)[C@H](N)c3ccccc3)[C@H]2SC1 | –
– | – | – | – | – | – | 260 | – | 12 | – | CC1=C(C(=O)O)N2C(=O)C(NC(=O)C(N)c3ccccc3)C2OC1 (configuration not stated) | Relative hydrolysis rate [20]: 95; Relative hydrolysis rate [15]: 9.6; Relative hydrolysis rate [21]: 330

Continued, compound first:

Structure (SMILES) | Relative hydrolysis rate [1] | MIC (Proteus mirabilis [2]) [µg/mL] | MIC (Escherichia coli [3]) [µg/mL] | MIC (Klebsiella pneumoniae [4]) [µg/mL] | MIC (Escherichia coli [5]) [µg/mL] | MIC (Klebsiella pneumoniae [6]) [µg/mL] | Relative hydrolysis rate [7] | MIC (Escherichia coli [8]) [µg/mL] | Relative hydrolysis rate [9] | Relative hydrolysis rate [10] | other results
Cn1nnnc1SCC1=C(C(=O)O)N2C(=O)C(NC(=O)C(C(=O)O)c3ccc(O)cc3)C2OC1 (configuration not stated) | 80 | 0.39 (≈ 0.795 µM) | 0.2 (≈ 0.408 µM) | 100 (≈ 204 µM) | 0.2 (≈ 0.408 µM) | 0.2 (≈ 0.408 µM) | – | 50 (≈ 102 µM) | 19 | 86 | Relative hydrolysis rate [11]: Hydrolysis not detected; Relative hydrolysis rate [12]: Hydrolysis not detected
Cn1nnnc1SCC1=C(C(=O)O)N2C(=O)C(NC(=O)Cc3csc(N)n3)C2OC1 (configuration not stated) | 240 | 0.2 (≈ 0.442 µM) | 0.1 (≈ 0.221 µM) | > 100 | 0.2 (≈ 0.442 µM) | 0.2 (≈ 0.442 µM) | 360 | > 100 | 350 | 770 | –
Cn1nnnc1SCC1=C(C(=O)O)N2C(=O)C(NC(=O)Cc3csc(N)n3)C2SC1 (configuration not stated) | 4.1 | 0.1 (≈ 0.213 µM) | 0.05 (≈ 0.107 µM) | 6.25 (≈ 13.3 µM) | 0.1 (≈ 0.213 µM) | 0.1 (≈ 0.213 µM) | 120 | 1.56 (≈ 3.33 µM) | 17 | 250 | –
CCN1CCN(C(=O)NC(C(=O)NC2C(=O)N3C(C(=O)O)=C(CSc4nnnn4C)COC23)c2ccc(OC(N)=O)cc2)C(=O)C1=O (configuration not stated) | 0.69 | 0.2 (≈ 0.297 µM) | ≤ 0.013 | 12.5 (≈ 18.6 µM) | ≤ 0.013 | ≤ 0.013 | 10 | 12.5 (≈ 18.6 µM) | 110 | 34 | –
Cn1nnnc1SCC1=C(C(=O)O)N2C(=O)C(NC(=O)/C(=N\O)c3ccc(NS(C)(=O)=O)cc3)C2SC1 (configuration not stated) | 35 | 6.25 (≈ 11 µM) | 0.78 (≈ 1.37 µM) | > 100 | 0.78 (≈ 1.37 µM) | 1.56 (≈ 2.74 µM) | 2.2 | 50 (≈ 87.9 µM) | 34 | 170 | –
Cc1nnc(SCC2=C(C(=O)O)N3C(=O)C(NC(=O)Cn4cnnn4)C3SC2)s1 (configuration not stated) | – | – | 1.56 (≈ 3.43 µM) | – | 1.56 (≈ 3.43 µM) | – | – | 25 (≈ 55 µM) | – | – | MIC (Klebsiella): > 100 µg/mL
Cn1nnnc1SCC1=C(C(=O)O)N2C(=O)C(NC(=O)/C(=N\O)c3ccc(NS(C)(=O)=O)cc3)C2OC1 (configuration not stated) | 350 | 1.56 (≈ 2.82 µM) | 0.78 (≈ 1.41 µM) | > 100 | 0.78 (≈ 1.41 µM) | 0.78 (≈ 1.41 µM) | 5.5 | > 100 | 290 | 330 | –
Cc1nnc(SCC2=C(C(=O)O)N3C(=O)C(NC(=O)Cn4cnnn4)C3OC2)s1 (configuration not stated) | 380 | 1.56 (≈ 3.56 µM) | 0.78 (≈ 1.78 µM) | > 100 | 0.78 (≈ 1.78 µM) | 1.56 (≈ 3.56 µM) | 150 | > 100 | 620 | 1200 | –
CC1=C(C(=O)O)N2C(=O)C(NC(=O)CSC(F)(F)F)C2OC1 (configuration not stated) | 100 | 25 (≈ 73.5 µM) | 3.13 (≈ 9.2 µM) | > 100 | 6.25 (≈ 18.4 µM) | 6.25 (≈ 18.4 µM) | 910 | 100 (≈ 294 µM) | 18 | 500 | –
CCN1CCN(C(=O)NC(C(=O)NC2C(=O)N3C(C(=O)O)=C(CSc4nnnn4C)CSC23)c2ccc(OC(N)=O)cc2)C(=O)C1=O (configuration not stated) | 3.1 | 1.56 (≈ 2.27 µM) | ≤ 0.013 | > 100 | 0.1 (≈ 0.145 µM) | 0.05 (≈ 0.0726 µM) | 5.1 | 12.5 (≈ 18.2 µM) | 59 | 16 | –
Cn1nnnc1SCC1=C(C(=O)O)N2C(=O)C(NC(=O)Cc3ccc(O)cc3)C2SC1 (configuration not stated) | 120 | 1.56 (≈ 3.37 µM) | 0.78 (≈ 1.69 µM) | 100 (≈ 216 µM) | 3.13 (≈ 6.77 µM) | 1.56 (≈ 3.37 µM) | 360 | 25 (≈ 54.1 µM) | 39 | 410 | –
Cn1nnnc1SCC1=C(C(=O)O)N2C(=O)C(NC(=O)Cc3ccc(O)cc3)C2OC1 (configuration not stated) | 630 | 0.39 (≈ 0.874 µM) | 0.39 (≈ 0.874 µM) | > 100 | 0.78 (≈ 1.75 µM) | 0.78 (≈ 1.75 µM) | 1200 | > 100 | 560 | 710 | –
